Experimental findings from ChEMBL document CHEMBL4007487, “Discovery of Novel Pyridone-Conjugated Monosulfactams as Potent and Broad-Spectrum Antibiotics for Multidrug-Resistant Gram-Negative Infections” (J Med Chem, 2017) are described below.

The subject of one data set is Pseudomonas aeruginosa. Kind of data set: Antibacterial activity against extended spectrum beta-lactamase IMP-4 producing multidrug resistant Pseudomonas aeruginosa clinical isolates after 18 hrs by broth microdilution method. The data set is classed as functional. For orientation: In broth dilution the organism is exposed to a series of concentrations in liquid medium.

For a further data set, the system named is Klebsiella pneumoniae. Kind of data set: Antibacterial activity against extended spectrum beta-lactamase KPC-2 producing multidrug resistant Klebsiella pneumoniae clinical isolates after 18 hrs by broth microdilution method. Format: functional.
For the next data set, the system named is Acinetobacter baumannii. Kind of data set: Antibacterial activity against extended spectrum beta-lactamase OXA-23 producing multidrug resistant Acinetobacter baumannii clinical isolates after 18 hrs by broth microdilution method. Format: functional.
The test system of another data set is Escherichia coli. Nature of the data set: Antibacterial activity against extended spectrum beta-lactamases producing Escherichia coli clinical isolates after 18 hrs by broth microdilution method. Format: functional.
Data set [1] in a line: Drug degradation in human plasma at 10 uM after 4 hrs by LC-MS/MS analysis. Format: ADME, cell-free. To be noted: read-out: Drug degradation. Put shortly: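 Human plasma containing compound (10 μM, n = 4) was incubated for 4 h at 37 °C under 5% CO2. Concentrations at T0 and at 4 h were measured by LC–MS/MS, and degradation was expressed as a percentage relative to the T0 average.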

The subject of a further data set is Plasma. Kind of data set: Fraction unbound in human plasma at 10 uM after 4 hrs by LC-MS/MS based rapid equilibrium dialysis method. Format: ADME, cell-free. In short, it runs like this: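 Human plasma spiked at 10 μM was dialysed against buffer in a rapid equilibrium dialysis device for 4 h at 37 °C under 5% CO2 (n = 4). Both sides were quantified by LC–MS/MS. Fraction unbound was taken as the buffer concentration divided by the total plasma-side concentration.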
For orientation: In equilibrium dialysis only unbound substance equilibrates across the membrane.

[2] abbreviates: Klebsiella pneumoniae, 18 h, read-out: MIC.

Structures are written as SMILES. ≈ marks a conversion by molar mass, not a printed value.

For orientation: MIC means the smallest concentration in the dilution series that meets the test's criterion for growth inhibition.

For `CC(C)OCC(O/N=C(\C(=O)N[C@@H]1C(=O)N(OS(=O)(=O)O)C1(C)C)c1csc(N)n1)c1cc(=O)c(O)cn1O` (stereo partly drawn), the MIC was in the range of 0.5 to 8 µg/mL (≈ 0.847 to 13.5 µM) in the data set on Pseudomonas aeruginosa, 0.25 to 64 µg/mL (≈ 0.423 to 108 µM) with Klebsiella pneumoniae (setting [2]) and 1 to 8 µg/mL (≈ 1.69 to 13.5 µM) against Acinetobacter baumannii.
With `CC(O/N=C(\C(=O)N[C@@H]1C(=O)N(OS(=O)(=O)O)C1(C)C)c1csc(N)n1)c1cc(=O)c(O)cn1O` (stereo partly drawn), the MIC in the data set with Escherichia coli fell in the range of 0.06 to 0.25 µg/mL (≈ 0.113 to 0.469 µM); against Pseudomonas aeruginosa, 0.25 to 8 µg/mL (≈ 0.469 to 15 µM); against Klebsiella pneumoniae, 0.03 to 64 µg/mL; in the data set with Acinetobacter baumannii, 0.5 to 64 µg/mL (≈ 0.939 to 120 µM). The metabolised at 4 h, 10 µM in data set [1] is 24%. The Fu in the data set on Plasma turned out to be 41%.
As to `CC(=O)N(O)CCO/N=C(\C(=O)N[C@@H]1C(=O)N(OS(=O)(=O)O)C1(C)C)c1csc(N)n1`, the MIC against Escherichia coli is 4 to 32 µg/mL (≈ 8.32 to 66.6 µM); against Pseudomonas aeruginosa it was at least 64 µg/mL; with Klebsiella pneumoniae (setting [2]), 32 to 64 µg/mL (≈ 66.6 to 133 µM); against Acinetobacter baumannii it was 16 to 64 µg/mL (≈ 33.3 to 133 µM).
The like results for `CC(C)[C@@H](O/N=C(\C(=O)N[C@@H]1C(=O)N(OS(=O)(=O)O)C1(C)C)c1nsc(N)n1)c1cc(=O)c(O)cn1O` were, in that order, 0.5 to 8 µg/mL (≈ 0.89 to 14.2 µM), 1 to 4 µg/mL (≈ 1.78 to 7.12 µM), 0.5 to 2 µg/mL (≈ 0.89 to 3.56 µM) and 0.5 to 64 µg/mL (≈ 0.89 to 114 µM).
As for `CC1(C)[C@H](NC(=O)/C(=N\OC(c2cccs2)c2cc(=O)c(O)cn2O)c2csc(N)n2)C(=O)N1OS(=O)(=O)O` (stereo partly drawn), the MIC in the data set with Pseudomonas aeruginosa was 0.5 to 2 µg/mL (≈ 0.832 to 3.33 µM); in the data set on Klebsiella pneumoniae (setting [2]), 0.06 to 16 µg/mL (≈ 0.0999 to 26.6 µM); against Acinetobacter baumannii, 0.5 to 2 µg/mL (≈ 0.832 to 3.33 µM).
Take `CC1(C)[C@H](NC(=O)/C(=N\OC(CO)c2cc(=O)c(O)cn2O)c2csc(N)n2)C(=O)N1OS(=O)(=O)O` (stereo partly drawn): the MIC in the data set with Escherichia coli is 0.06 to 4 µg/mL (≈ 0.109 to 7.29 µM); in the data set on Pseudomonas aeruginosa, 0.25 to 16 µg/mL (≈ 0.456 to 29.2 µM); in the data set with Klebsiella pneumoniae (setting [2]), 0.25 to 64 µg/mL (≈ 0.456 to 117 µM); with Acinetobacter baumannii, 0.5 to 2 µg/mL (≈ 0.912 to 3.65 µM). Besides, the metabolised at 4 h, 10 µM in data set [1] was 50%. In the data set on Plasma, this compound returned a Fu of 59%.
`CC(C)C(O/N=C(\C(=O)N[C@@H]1C(=O)N(OS(=O)(=O)O)C1(C)C)c1nsc(N)n1)c1cc(=O)c(O)cn1O` (stereo partly drawn): the MIC against Escherichia coli was 0.06 to 2 µg/mL (≈ 0.107 to 3.56 µM); in the data set on Pseudomonas aeruginosa, 0.5 to 32 µg/mL (≈ 0.89 to 57 µM); with Klebsiella pneumoniae (setting [2]), 0.06 to 1 µg/mL (≈ 0.107 to 1.78 µM); against Acinetobacter baumannii it was 0.5 to 4 µg/mL (≈ 0.89 to 7.12 µM). The metabolised at 4 h, 10 µM in data set [1] was 11%. In the data set on Plasma, the Fu came out at 28%.
On to `Cn1nc(O)c(=O)nc1SCCO/N=C(\C(=O)N[C@@H]1C(=O)N(OS(=O)(=O)O)C1(C)C)c1csc(N)n1`, for which the MIC lay within 1 to 8 µg/mL (≈ 1.77 to 14.2 µM) against Escherichia coli, 16 to 64 µg/mL (≈ 28.3 to 113 µM) in the data set on Pseudomonas aeruginosa, 16 to 64 µg/mL (≈ 28.3 to 113 µM) with Klebsiella pneumoniae (setting [2]) and 16 to 64 µg/mL (≈ 28.3 to 113 µM) in the data set with Acinetobacter baumannii.
Regarding `CC(C)SCC(O/N=C(\C(=O)N[C@@H]1C(=O)N(OS(=O)(=O)O)C1(C)C)c1csc(N)n1)c1cc(=O)c(O)cn1O` (stereo partly drawn), the MIC against Pseudomonas aeruginosa was in the range of 0.25 to 4 µg/mL (≈ 0.412 to 6.59 µM); with Klebsiella pneumoniae (setting [2]), 0.06 to 1 µg/mL (≈ 0.0989 to 1.65 µM); against Acinetobacter baumannii it was 0.25 to 2 µg/mL (≈ 0.412 to 3.3 µM). For the same compound, the metabolised at 4 h, 10 µM in data set [1] is 34%. Further, the Fu in the data set on Plasma came to 21%.
`Cc1cc(=O)c(O)cn1CCO/N=C(\C(=O)N[C@@H]1C(=O)N(OS(=O)(=O)O)C1(C)C)c1csc(N)n1`: the minimal inhibitory concentration (MIC) is 1 to 64 µg/mL (≈ 1.88 to 121 µM) in the data set on Escherichia coli, 64 µg/mL (≈ 121 µM) in the data set on Pseudomonas aeruginosa, 8 to 64 µg/mL (≈ 15.1 to 121 µM) in the data set with Klebsiella pneumoniae (setting [2]) and 8 to 64 µg/mL (≈ 15.1 to 121 µM) with Acinetobacter baumannii.
For `CSC[C@H](O/N=C(\C(=O)N[C@@H]1C(=O)N(OS(=O)(=O)O)C1(C)C)c1csc(N)n1)c1cc(=O)c(O)cn1O`, the MIC in the data set with Pseudomonas aeruginosa was 0.5 to 2 µg/mL (≈ 0.864 to 3.46 µM); in the data set with Klebsiella pneumoniae it was above 0.06 to 64 µg/mL; in the data set on Acinetobacter baumannii, 0.5 to 4 µg/mL (≈ 0.864 to 6.91 µM). Besides, the metabolised at 4 h, 10 µM in data set [1] is 39%. For the same compound, in the data set with Plasma, the Fu was found to be 29%.
Consider `COC(=O)C(O/N=C(\C(=O)N[C@@H]1C(=O)N(OS(=O)(=O)O)C1(C)C)c1csc(N)n1)c1cc(=O)c(O)cn1O` (stereo partly drawn), for which the MIC in the data set on Escherichia coli lay in the range of 0.25 to 1 µg/mL (≈ 0.434 to 1.73 µM); with Pseudomonas aeruginosa, 1 to 4 µg/mL (≈ 1.73 to 6.94 µM); with Klebsiella pneumoniae (setting [2]), 0.25 to 2 µg/mL (≈ 0.434 to 3.47 µM); in the data set with Acinetobacter baumannii it was 0.5 to 1 µg/mL (≈ 0.867 to 1.73 µM). Moreover, the metabolised at 4 h, 10 µM in data set [1] was found to be 66%. Also, in the data set with Plasma, the Fu is 61%.
As for `CC(O/N=C(\C(=O)N[C@@H]1C(=O)N(OS(=O)(=O)O)C1(C)C)c1nsc(N)n1)c1cc(=O)c(O)cn1O` (stereo partly drawn), the results for the MIC in the data set on Pseudomonas aeruginosa, in the data set with Klebsiella pneumoniae (setting [2]) and in the data set with Acinetobacter baumannii were 0.5 to 64 µg/mL (≈ 0.937 to 120 µM), 0.25 to 64 µg/mL (≈ 0.469 to 120 µM) and 2 to 64 µg/mL (≈ 3.75 to 120 µM), respectively. In addition, the metabolised at 4 h, 10 µM in data set [1] was 13%. For the same compound, the Fu in the data set on Plasma is 37%.
In the case of `C=CC(O/N=C(\C(=O)N[C@@H]1C(=O)N(OS(=O)(=O)O)C1(C)C)c1csc(N)n1)c1cc(=O)c(O)cn1O` (stereo partly drawn), the MIC was 0.5 to 2 µg/mL (≈ 0.918 to 3.67 µM) against Pseudomonas aeruginosa, above 0.03 to 64 µg/mL against Klebsiella pneumoniae and 0.25 to 2 µg/mL (≈ 0.459 to 3.67 µM) against Acinetobacter baumannii.
In the case of `CO/N=C(\C(=O)N[C@@H]1C(=O)N2C(C(=O)[O-])=CCS[C@H]12)c1csc(N)n1.[Na+]` [CEFTIZOXIME SODIUM], the MIC against Escherichia coli was 0.5 to 2 µg/mL; against Pseudomonas aeruginosa, above 64 µg/mL; in the data set with Klebsiella pneumoniae (setting [2]) it was 32 to 64 µg/mL; against Acinetobacter baumannii, 32 to 64 µg/mL.
